IC50 and EC50 data for six compounds are collected here from BindingDB's records for doi:10.1021/jm100062h (Ferrara University, 2010).

A value given as a limit tells only on which side of the number the result lay.

T1 sequence (O75762 whole entry): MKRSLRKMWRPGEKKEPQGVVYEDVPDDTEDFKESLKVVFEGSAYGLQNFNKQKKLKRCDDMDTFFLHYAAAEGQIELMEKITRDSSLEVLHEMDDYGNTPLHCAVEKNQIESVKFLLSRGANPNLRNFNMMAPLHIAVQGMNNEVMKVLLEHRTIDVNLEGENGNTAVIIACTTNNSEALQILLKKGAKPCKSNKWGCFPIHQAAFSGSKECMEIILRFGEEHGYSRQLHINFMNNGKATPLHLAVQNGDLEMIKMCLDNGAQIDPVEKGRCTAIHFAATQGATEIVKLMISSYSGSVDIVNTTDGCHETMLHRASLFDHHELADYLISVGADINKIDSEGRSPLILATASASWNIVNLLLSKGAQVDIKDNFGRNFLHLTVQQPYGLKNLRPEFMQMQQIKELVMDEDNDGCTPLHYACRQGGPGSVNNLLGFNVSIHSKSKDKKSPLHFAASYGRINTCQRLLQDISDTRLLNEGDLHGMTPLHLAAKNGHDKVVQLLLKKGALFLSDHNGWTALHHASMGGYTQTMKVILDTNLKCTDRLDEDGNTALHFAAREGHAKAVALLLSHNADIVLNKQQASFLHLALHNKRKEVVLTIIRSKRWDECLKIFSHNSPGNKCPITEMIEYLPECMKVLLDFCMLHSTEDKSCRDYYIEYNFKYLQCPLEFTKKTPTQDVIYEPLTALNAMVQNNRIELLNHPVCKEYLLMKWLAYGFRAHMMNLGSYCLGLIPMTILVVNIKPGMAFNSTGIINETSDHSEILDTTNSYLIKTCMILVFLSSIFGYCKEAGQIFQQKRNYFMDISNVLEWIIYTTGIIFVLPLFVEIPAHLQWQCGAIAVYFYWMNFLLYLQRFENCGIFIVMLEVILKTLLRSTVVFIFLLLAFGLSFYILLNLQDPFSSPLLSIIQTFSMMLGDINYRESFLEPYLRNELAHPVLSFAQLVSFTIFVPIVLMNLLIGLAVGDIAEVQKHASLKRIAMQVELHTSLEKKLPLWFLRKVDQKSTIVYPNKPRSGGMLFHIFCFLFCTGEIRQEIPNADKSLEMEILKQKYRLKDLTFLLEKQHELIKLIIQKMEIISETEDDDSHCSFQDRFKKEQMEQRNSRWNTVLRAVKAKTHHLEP

One experiment has as its target T1, Transient receptor potential cation channel subfamily A member 1 (Homo sapiens, UniProt O75762). The experiment is described as follows: Antagonist activity at human TRPA1 channel expressed in CHO cells assessed as inhibition of cinnamaldehyde-induced intracellular calcium influx. Background: A change in cytosolic calcium serves as a functional read-out for many receptors and channels.
What is called IC50 is the midpoint of a concentration-inhibition curve. As to `CCC(N=O)C(C)=Cc1ccc(C)nc1` (stereo unspecified) [2-methyl-1-(6-methylpyridin-3-yl)pent-1-en-3-one oxime], the IC50 is more than 100 µM. On the same count and under the same terms, then `CCC(N=O)C(C)=Cc1ccc(C(F)(F)F)nc1` (stereo unspecified) [2-methyl-1-(6-(trifluoromethyl)pyridin-3-yl)pent-1-en-3-one oxime], with more than 100 µM; and `CCC(N=O)C(C)=Cc1cncc2ccccc12` (stereo unspecified) [1-(isoquinolin-4-yl)-2-methylpent-1-en-3-one oxime], with more than 100 µM. On the same count and under the same terms, then `CCC(N=O)C(C)=Cc1cnc2ccccc2c1` (stereo unspecified) [2-methyl-1-(quinolin-3-yl)pent-1-en-3-one oxime], with more than 100 µM.

In the case of `CCC(N=O)C(C)=Cc1cnccc1C` (stereo unspecified) [2-methyl-1-(4-methylpyridin-3-yl)pent-1-en-3-one oxime], the IC50 was more than 100 µM.

The target in a further experiment is T1, Transient receptor potential cation channel subfamily A member 1. The experiment in a line: Activation of TRPA1 channel. In outline:
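Cell lines transfected with TRPA1 and loaded with a calcium-sensitive dye, read on FLIPR. Calcium influx is counted as the change in fluorescence above background. Each material was tested by preincubation or by direct addition. Calcium counts are expressed as a percentage of the control calcium count.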
Usually EC50 stands for the concentration needed to bring the measured effect to its halfway point. Read a low EC50 as a more potent agent. Consider `CC(C)[C@@H]1CC[C@@H](C)C[C@H]1O`, for which a half-maximal effect (EC50) was put at 28.4 µM.
